Activity calls are given as the source filed them. No cut-off for these calls is given here.
Experiments:
[1] = target: Free fatty acid receptor 1 (Homo sapiens, UniProt O14842); test: Agonist activity at human GPR40 expressed in CHO cells by calcium flux assay; type: functional, cell-based
Summary of the method: (§1)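 Intracellular calcium flux read in CHO cells transfected with GPR40; values are means of two or three independent experiments.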

[2] = target: Free fatty acid receptor 1 (Rattus norvegicus, UniProt Q8K3T4); test: Agonist activity at rat GPR40 expressed in CHO cells by calcium flux assay; type: functional, cell-based; summary of the method: as §1
Free fatty acid receptor 1 (Rattus norvegicus, UniProt Q8K3T4), sequence (Q8K3T4 whole entry): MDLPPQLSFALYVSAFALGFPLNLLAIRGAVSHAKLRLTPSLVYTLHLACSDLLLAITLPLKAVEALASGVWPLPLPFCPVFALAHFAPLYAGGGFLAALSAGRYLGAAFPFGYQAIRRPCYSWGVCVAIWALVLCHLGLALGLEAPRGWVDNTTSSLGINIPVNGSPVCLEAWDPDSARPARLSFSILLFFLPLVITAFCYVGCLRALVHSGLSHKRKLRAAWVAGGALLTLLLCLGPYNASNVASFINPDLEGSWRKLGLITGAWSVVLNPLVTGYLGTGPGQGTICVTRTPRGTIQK

[3] = Lipophilicity, log D of the compound at pH 7.4; type: physicochemical; conditions: buffer
Homo sapiens = species: Homo sapiens; test: Inhibition of mitochondrial respiratory chain complex 1 (unknown origin) at 100 uM
Summary of the method: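 Compound tested at 100 μM. Read-out is percent inhibition of mitochondrial respiratory chain complex 1.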

Rattus norvegicus [4] = test: Antidiabetic activity in diabetic Zucker fatty rat model assessed as reduction of blood glucose level at 10 mg/kg, po administered 30 mins prior to glucose challenge by oral glucose tolerance test; type: functional, organism-based; parameters: dose 10 mg/kg
Summary of the method: (§2)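 Nine-week-old Zucker fatty rats fasted overnight; vehicle or compound given orally (1–10 mg/kg) 30 min before oral glucose load of 2 g/kg; blood sampled for plasma glucose and insulin; mean ± S.E., n = 6.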

[5] = Clearance in F344 rat at 2 mg/kg, iv; type: ADME, organism-based; parameters: dose 2 mg/kg, route intravenous; conditions: in vivo
Summary of the method: (§3)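 F344 rats, single iv dose of 2 mg/kg, plasma pharmacokinetic parameters determined.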

[6] = Volume of distribution at steady state in F344 rat at 2 mg/kg, iv; type: ADME, organism-based; parameters: dose 2 mg/kg, route intravenous; conditions: in vivo, read-out: Vdss; summary of the method: as §3
[7] = Half life in F344 rat at 2 mg/kg, iv; type: ADME, organism-based; parameters: dose 2 mg/kg, route intravenous; conditions: in vivo; summary of the method: as §3
[8] = Cmax in F344 rat at 3 mg/kg, po; type: ADME, organism-based; parameters: dose 3 mg/kg, route oral; conditions: in vivo
Summary of the method: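 F344 rats, single oral dose of 3 mg/kg, plasma pharmacokinetic parameters determined.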

[9] = AUC in F344 rat at 3 mg/kg, po; type: ADME, organism-based; parameters: dose 3 mg/kg, route oral; conditions: plasma
[10] = Oral bioavailability in F344 rat at 3 mg/kg; type: ADME, organism-based; conditions: in vivo
Summary of the method: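 F344 rats. Bioavailability from an iv dose of 2 mg/kg paired with an oral dose of 3 mg/kg.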

MIN6 = test: Insulinotropic effect in mouse MIN6 cells in presence of 25 mM glucose; type: functional, cell-based
Summary of the method: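 MIN6 mouse insulinoma cells exposed to compound from 0.001 to 10 µM with 25 mM glucose; insulin secreted into medium measured; mean ± S.E. of 4 wells.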

Rattus norvegicus [11] = test: Antidiabetic activity in po dosed diabetic Zucker fatty rat model assessed as reduction of blood glucose level administered 30 mins prior to glucose challenge by oral glucose tolerance test; type: functional, organism-based; summary of the method: as §2
Rattus norvegicus [12] = test: Antidiabetic activity in diabetic Zucker fatty rat model assessed as reduction of blood glucose level at 3 mg/kg, po administered 30 mins prior to glucose challenge by oral glucose tolerance test relative to sitagliptin; type: functional
Rattus norvegicus [13] = test: Antidiabetic activity in diabetic Zucker fatty rat model assessed as increase in insulin level measured during OGTT at 1 to 10 mg/kg, po administered 30 mins prior to glucose challenge; type: functional, organism-based; summary of the method: as §2
[14] = Cmax in diabetic Zucker fatty rat model measured during OGTT at 1 mg/kg, po administered 30 mins prior to glucose challenge; type: ADME, organism-based; parameters: dose 1 mg/kg, route oral; conditions: in vivo
Summary of the method: (§4)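 Plasma exposure (Cmax, AUC) measured during OGTT in overnight-fasted Zucker fatty rats dosed orally 30 min before a 2 g/kg glucose challenge.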

[15] = Cmax in diabetic Zucker fatty rat model measured during OGTT at 3 mg/kg, po administered 30 mins prior to glucose challenge; type: ADME, organism-based; parameters: dose 3 mg/kg, route oral; conditions: in vivo; summary of the method: as §4
[16] = Cmax in diabetic Zucker fatty rat model measured during OGTT at 10 mg/kg, po administered 30 mins prior to glucose challenge; type: ADME, organism-based; parameters: dose 10 mg/kg, route oral; conditions: in vivo; summary of the method: as §4
[17] = AUC in diabetic Zucker fatty rat model measured during OGTT at 1 mg/kg, po administered 30 mins prior to glucose challenge; type: ADME, organism-based; parameters: dose 1 mg/kg, route oral; conditions: in vivo
Summary of the method: (§5)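 9-week-old Zucker fatty rats were fasted overnight and given vehicle or compound orally 30 min before an oral glucose tolerance test with a 2 g/kg glucose challenge. Blood was sampled during the OGTT, and plasma exposure was reported as Cmax (µg/ml) and AUC (µg h/ml).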

[18] = AUC in diabetic Zucker fatty rat model measured during OGTT at 3 mg/kg, po administered 30 mins prior to glucose challenge; type: ADME, organism-based; parameters: dose 3 mg/kg, route oral; conditions: in vivo; summary of the method: as §5
[19] = AUC in diabetic Zucker fatty rat model measured during OGTT at 10 mg/kg, po administered 30 mins prior to glucose challenge; type: ADME, organism-based; parameters: dose 10 mg/kg, route oral; conditions: in vivo; summary of the method: as §5
[20] = Clearance in F344 rat at 10 mg/kg, iv; type: ADME, organism-based; parameters: dose 10 mg/kg, route intravenous; conditions: in vivo
Summary of the method: (§6)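 F344 rats; single dose given iv at 10 mg/kg or orally at 10 mg/kg (some compounds iv 2 mg/kg and po 3 mg/kg); plasma drug levels used to derive pharmacokinetic parameters.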

[21] = Volume of distribution at steady state in F344 rat at 10 mg/kg, iv; type: ADME, organism-based; parameters: dose 10 mg/kg, route intravenous; conditions: in vivo, read-out: Vdss; summary of the method: as §6
[22] = Half life in F344 rat at 10 mg/kg, iv; type: ADME, organism-based; parameters: dose 10 mg/kg, route intravenous; conditions: in vivo; summary of the method: as §6
[23] = Cmax in F344 rat at 10 mg/kg, po; type: ADME, organism-based; parameters: dose 10 mg/kg, route oral; conditions: in vivo; summary of the method: as §6
[24] = AUC in F344 rat at 10 mg/kg, po; type: ADME, organism-based; parameters: dose 10 mg/kg, route oral; conditions: plasma; summary of the method: as §6
[25] = Oral bioavailability in F344 rat at 10 mg/kg; type: ADME, organism-based; conditions: in vivo; summary of the method: as §6
[26] = Oral bioavailability in F344 rat; type: ADME, organism-based; conditions: in vivo; summary of the method: as §6

Free fatty acid receptor 1 (Homo sapiens, UniProt O14842), sequence (O14842 whole entry): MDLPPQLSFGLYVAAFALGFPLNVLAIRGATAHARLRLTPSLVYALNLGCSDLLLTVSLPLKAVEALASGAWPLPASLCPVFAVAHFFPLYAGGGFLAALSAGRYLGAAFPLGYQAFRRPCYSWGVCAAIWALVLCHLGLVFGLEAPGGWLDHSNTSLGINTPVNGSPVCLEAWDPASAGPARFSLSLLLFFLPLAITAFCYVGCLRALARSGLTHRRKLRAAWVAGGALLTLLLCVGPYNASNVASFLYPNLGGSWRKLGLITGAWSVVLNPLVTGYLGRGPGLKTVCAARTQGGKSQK

Row | Compound | EC50 [1] [nM] | EC50 [2] [nM] | logD [3] | also measured
1 | N[C@@H](CC(=O)N1CCn2c(nnc2C(F)(F)F)C1)Cc1cc(F)c(F)cc1F |  |  |  | Activity (Rattus norvegicus [4]): Active
2 | Cc1cccc(C)c1-c1cccc(COc2ncc(CCC(=O)O)s2)c1 | 65 | 540 |  | 
3 | Cc1cccc(C)c1-c1cccc(COc2ccc(C(F)CC(=O)O)cn2)c1 (configuration not stated) | 18 | 96 |  | inhibition (Homo sapiens): 91%
4 | CCOC(CC(=O)O)c1ccc(OCc2ccccc2C)cc1 (configuration not stated) | 20 | 79 | 1.2 | inhibition (Homo sapiens): 6%; clearance [5]: 6.17 mL/min/kg; Vd [6]: 0.16 L/kg; half-life [7]: 22.2 min; Cmax [8]: 3300 ng/mL; AUC [9]: 5300 ng·h/mL; bioavailability [10]: 64%; Activity (MIN6): Dose-dependent effect; Activity (Rattus norvegicus [11]): Dose-dependent effect; fold change (FC) (Rattus norvegicus [12]): 3; Activity (Rattus norvegicus [13]): Active; Cmax [14]: 4100 ng/mL; Cmax [15]: 14000 ng/mL; Cmax [16]: 51 µg/mL; AUC at 0.5 h [17]: 4800 ng·h/mL; AUC at 0.5 h [18]: 19000 ng·h/mL; AUC at 0.5 h [19]: 78000 ng·h/mL
5 | Cc1cccc(C)c1-c1cccc(COc2ccc(CCC(=O)O)s2)c1 | 52 | 840 | > 2.4 | 
6 | Cc1cccc(C)c1-c1cccc(COc2cc3c(cn2)C(CC(=O)O)OC3)c1 (configuration not stated) | 49 | 190 |  | 
7 | Cc1cc(CCC(=O)O)cnc1OCc1cccc(-c2c(C)cccc2C)c1 | 2500 | 9100 |  | 
8 | Cc1cc(OCc2cccc(-c3c(C)cccc3C)c2)ncc1CCC(=O)O | 9.3 | 130 |  | 
9 | CCOC(CC(=O)O)c1ccc(OCc2ccc(C)cc2)cc1 (configuration not stated) | 370 | 290 |  | 
10 | COC(Cc1ccc(OCc2cccc(-c3c(C)cccc3C)c2)nc1)C(=O)O (configuration not stated) | 120 | > 10000 |  | 
11 | Cc1cccc(C)c1-c1cccc(COc2cnc(CCC(=O)O)cn2)c1 | 3.8 | 16 | 2.5 | 

Now from value to compound, other results behind:

Row | EC50 [1] [nM] | EC50 [2] [nM] | logD [3] | Compound | also measured
12 | 14 | 130 | 2.8 | CCOC(CC(=O)O)c1ccc(OCc2cccc(-c3c(C)cccc3C)c2)nc1 (configuration not stated) | inhibition (Homo sapiens): 66%
13 | 8.6 | 250 |  | Cc1cccc(C)c1-c1cccc(COc2ccc(CC(F)C(=O)O)cn2)c1 (configuration not stated) | inhibition (Homo sapiens): 58%
14 | 71 | 210 | 2.4 | Cc1cccc(C)c1-c1cccc(COc2ccc(CCC(=O)O)nc2)c1 | 
15 | 230 | 760 | 0.7 | CCOC(CC(=O)O)c1ccc(OCc2ccccc2)nc1 (configuration not stated) | inhibition (Homo sapiens): 1%
16 | 3.5 | 38 | 3 | Cc1cccc(C)c1-c1cccc(COc2ccc(CCC(=O)O)cn2)c1 | clearance [20]: 20 mL/min/kg; Vd [21]: 0.22 L/kg; half-life [22]: 14.4 min; Cmax [23]: 3500 ng/mL; AUC [24]: 2000 ng·h/mL; bioavailability [25]: 24%
17 | 130 | 1400 | 2 | Cc1cccc(C)c1-c1cccc(COc2ncc(CCC(=O)O)cn2)c1 | 
18 | 13 | 99 |  | O=C(O)CCc1ccc(NCc2cccc(Oc3ccccc3)c2)cc1 [GW9508] | 
19 | 81 | 1100 |  | Cc1cccc(C)c1-c1cccc(COc2ccc(CCC(=O)O)c(C)n2)c1 | 
20 | 35 | 78 |  | CCOC(CC(=O)O)c1ccc(OCc2cccc(C)c2)cc1 (configuration not stated) | 
21 | 10 | 320 | 3.3 | Cc1cccc(C)c1-c1cccc(COc2ccc(C(C)CC(=O)O)cn2)c1 (configuration not stated) | inhibition (Homo sapiens): 39%
22 | 65 | 2100 |  | Cc1cccc(C)c1-c1cccc(COc2ccc(CC(C)C(=O)O)cn2)c1 (configuration not stated) | 
23 | 6.7 | 18 | > 3.3 | Cc1cccc(C)c1-c1cccc(COc2ccc(CCC(=O)O)cc2)c1 | inhibition (Homo sapiens): 58%; bioavailability [26]: 0.9%
24 | 420 | 310 |  | Cc1cccc(C)c1-c1cccc(COc2ccc(CCC(=O)O)nn2)c1 | 

Source: ChEMBL document CHEMBL3286210, “Discovery of 3-aryl-3-ethoxypropanoic acids as orally active GPR40 agonists” (Bioorg Med Chem Lett, 2014)
